Measurements published in article PMC7860060 (ACS Omega, 2021).
Entries after “also recorded” stand apart in the source; their conditions may differ. Where no end group is shown, it is not given here.

Legend:
native Fgn (fibrinogen) = experiment: ITC titration of peptide into native Fgn; assay type: binding, bovine; conditions: peptide 0.21 mM into Fgn 4 μM, 0.1 M sodium phosphate pH 7.4, 25 °C
How it was run: (§1)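 Bovine plasma fibrinogen was used either native or carbamylated by stirring 0.008 mM protein with 0.1 M sodium cyanate in 0.1 M phosphate pH 7.4 at room temperature for 2 days. Cell held 4 μM protein; peptide titrant was 0.21 mM; both were in 0.1 M sodium phosphate pH 7.4. 50 injections 200 s apart, 150 rpm, 25 °C. Dilution heat subtracted, independent-model fit, repeated at least twice.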

[1] = biological target: carbamylated HSA (cHSA-3) (Homo sapiens, UniProt P02768); experiment: ITC titration of peptide into cHSA-3; assay type: binding; conditions: pH 7.4
[2] = biological target: carbamylated HSA (cHSA-2) (Homo sapiens, UniProt P02768); experiment: ITC titration of peptide into cHSA-2; assay type: binding
[3] = biological target: carbamylated HSA (cHSA-1) (Homo sapiens, UniProt P02768); experiment: ITC titration of peptide into cHSA-1; assay type: binding; conditions: pH 7.4
[4] = biological target: anti-Hcit (anti-carbamylation (homocitrulline) polyclonal antibody); experiment: ITC titration of peptide into anti-Hcit; assay type: binding, rabbits; conditions: peptide into solution containing only anti-Hcit, 25 °C, 0.01 M PBS pH 7.4 containing 50% glycerol and 0.02% NaN3 (control test)
native HSA = native HSA (Homo sapiens, UniProt P02768); experiment: ITC titration of peptide into native HSA; assay type: binding; conditions: 0.1 M sodium phosphate pH 7.4, 25 °C
[5] = biological target: T1, carbamylated fibrinogen (cFgn) (Bos taurus, UniProt P02672+P02676+P12799, DEL436-444); experiment: ITC titration of peptide into cFgn; assay type: binding, bovine
T1 sequence (P02672 20-615): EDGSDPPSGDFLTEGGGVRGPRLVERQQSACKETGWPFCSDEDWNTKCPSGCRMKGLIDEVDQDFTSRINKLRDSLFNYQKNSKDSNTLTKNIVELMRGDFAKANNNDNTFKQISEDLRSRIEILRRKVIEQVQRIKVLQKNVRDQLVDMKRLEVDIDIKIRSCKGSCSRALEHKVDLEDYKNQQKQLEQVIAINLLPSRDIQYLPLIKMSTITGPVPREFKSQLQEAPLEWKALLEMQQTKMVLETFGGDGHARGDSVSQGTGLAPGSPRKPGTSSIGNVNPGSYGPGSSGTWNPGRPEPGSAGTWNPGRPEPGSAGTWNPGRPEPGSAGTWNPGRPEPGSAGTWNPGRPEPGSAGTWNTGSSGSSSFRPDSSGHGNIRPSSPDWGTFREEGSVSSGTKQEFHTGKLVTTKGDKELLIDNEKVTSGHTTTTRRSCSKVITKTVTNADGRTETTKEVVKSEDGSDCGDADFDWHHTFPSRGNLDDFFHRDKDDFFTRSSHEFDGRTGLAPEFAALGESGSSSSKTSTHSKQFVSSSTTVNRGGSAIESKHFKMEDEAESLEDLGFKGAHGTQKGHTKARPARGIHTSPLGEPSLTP
T1 sequence (P02676 1-468): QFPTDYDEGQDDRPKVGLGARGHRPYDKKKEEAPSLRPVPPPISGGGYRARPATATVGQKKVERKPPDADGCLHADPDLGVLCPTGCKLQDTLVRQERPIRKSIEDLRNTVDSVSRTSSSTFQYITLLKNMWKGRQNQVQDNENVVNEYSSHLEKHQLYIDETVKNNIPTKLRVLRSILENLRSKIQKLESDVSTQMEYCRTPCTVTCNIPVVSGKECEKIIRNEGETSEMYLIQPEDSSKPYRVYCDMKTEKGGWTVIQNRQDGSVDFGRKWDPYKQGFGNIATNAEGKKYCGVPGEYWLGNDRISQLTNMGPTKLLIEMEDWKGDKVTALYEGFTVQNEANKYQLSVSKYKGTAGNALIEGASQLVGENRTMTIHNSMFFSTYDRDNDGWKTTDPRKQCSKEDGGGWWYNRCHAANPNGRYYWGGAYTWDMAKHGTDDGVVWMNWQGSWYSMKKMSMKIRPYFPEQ
T1 sequence (P12799 25-435 limits assumed): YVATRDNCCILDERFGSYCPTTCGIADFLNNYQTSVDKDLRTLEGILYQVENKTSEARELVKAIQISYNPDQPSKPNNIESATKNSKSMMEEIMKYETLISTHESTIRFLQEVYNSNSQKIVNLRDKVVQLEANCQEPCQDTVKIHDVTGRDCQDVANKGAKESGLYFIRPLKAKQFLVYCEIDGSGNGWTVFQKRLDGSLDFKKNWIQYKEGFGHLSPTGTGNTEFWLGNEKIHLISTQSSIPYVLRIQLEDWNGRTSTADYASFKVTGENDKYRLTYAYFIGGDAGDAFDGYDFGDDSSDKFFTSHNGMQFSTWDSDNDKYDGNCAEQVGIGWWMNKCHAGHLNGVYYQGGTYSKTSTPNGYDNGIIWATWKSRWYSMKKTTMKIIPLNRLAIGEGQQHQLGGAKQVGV
How it was run: as §1

cHSA = cHSA (Homo sapiens, UniProt P02768); experiment: ITC titration of peptide into cHSA of different levels of carbamylation; assay type: binding
[6] = Water solubility of peptides; assay type: physicochemical; conditions: peptide excluded from synthesis for ITC; 'would be' marginally soluble
[7] = biological target: Carbamylated human serum albumin, Hcit% 2.7 (cHSA-2) (human) (UniProt P02768); experiment: ITC
[8] = biological target: Albumin from human serum (native HSA) (human, UniProt P02768 25-609); experiment: ITC
[9] = biological target: Anti-carbamylation (homocitrulline) polyclonal antibody (anti-Hcit) (rabbit); experiment: ITC

Sequence of cHSA (P02768 25-609): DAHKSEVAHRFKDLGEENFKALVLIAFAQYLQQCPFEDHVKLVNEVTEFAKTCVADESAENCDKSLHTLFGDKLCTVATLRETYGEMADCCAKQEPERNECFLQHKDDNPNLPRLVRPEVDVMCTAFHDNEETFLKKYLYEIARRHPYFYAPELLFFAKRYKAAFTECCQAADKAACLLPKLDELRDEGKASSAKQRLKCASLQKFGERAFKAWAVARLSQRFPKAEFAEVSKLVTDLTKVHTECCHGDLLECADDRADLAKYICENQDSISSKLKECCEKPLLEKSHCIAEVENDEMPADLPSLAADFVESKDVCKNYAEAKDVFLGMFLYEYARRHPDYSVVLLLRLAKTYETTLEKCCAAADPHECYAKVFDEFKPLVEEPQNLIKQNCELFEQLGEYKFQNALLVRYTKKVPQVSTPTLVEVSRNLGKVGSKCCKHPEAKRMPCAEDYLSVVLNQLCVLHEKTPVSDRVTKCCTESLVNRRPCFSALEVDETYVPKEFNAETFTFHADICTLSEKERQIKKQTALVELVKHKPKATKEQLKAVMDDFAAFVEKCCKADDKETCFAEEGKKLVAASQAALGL
Sequence of native HSA (P02768 25-609): as above
Sequence of Albumin from human serum (native HSA) (P02768 25-609): as above

Molecule: GSAARTISPSLL [cH2-p1]
- binding to native Fgn (ITC) (native Fgn (fibrinogen)): not binding to native Fgn at all
- Kd [1]: 99 µM
- Kd to cHSA relative to Kd to native HSA ([2]; ITC, comparison with native HSA): almost 1 order of magnitude lower than its Kd to native HSA
- binding affinity for cHSA versus HSA (ITC and ELISA) ([2]; both ITC and ELISA results): consistently higher binding affinity for cHSA than HSA
- Kd ([2]; pH 7.4): 97 µM
- Kd [3]: 120 µM
- Kd [4]: 1000 µM
- binding to HSA in words (ITC) (native HSA): too weak to produce an obvious titration curve
- Kd [5]: 84 µM
- binding thermodynamics (sign of heat), cFgn ([5]; ITC titration peaks, pH 7.4, 25 °C): endothermic
- binding to carbamylated versus native fibrinogen (ITC) ([5]; cFgn versus native Fgn): binding specificity to carbamylated fibrinogen (cFgn); also recorded: found to bind cFgn over the native protein
- Kd (cHSA): ~100 µM
- binding thermodynamics (sign of heat), HSA/cHSA (cHSA; ITC titration peaks, HSA/cHSA, pH 7.4, 25 °C): exothermic
- influence of extent of carbamylation on binding affinity (cHSA; ITC, cHSA-1, cHSA-2, cHSA-3): difference in surface charge did not seem to affect the binding affinity; also recorded: not found to be influenced by the extent of carbamylation

Molecule: TPTIAIAQYNKW [cH2-p5]
- aqueous solubility (expected) [6]: marginally soluble

Molecule: WPARTSAPFTNS [cH2-p3]
- aqueous solubility (expected) [6]: marginally soluble

Molecule: AHPHSDKLVPPR [cH2-p4 peptide (synthetic)]
- Kd [7]: 130 µM

Molecule: TLGLRPVPVATT [cH2-p6 peptide (synthetic)]
- Kd [7]: 200 µM

Molecule: GSAARTISPSLL [cH2-p1 peptide (synthetic)]
- Kd [8]: 1000 µM
- Kd [9]: 1000 µM
